Test system: MS2 coat protein
Test: apparent Kd, MS2 coat protein; higher = weaker binding; RNA-MaP array; tryptophan 2.4 mM where present
How it was run: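 The apparent Kd is reported as the median of filtered per-cluster binding-curve fits. To get these curves, designs transcribed by stalled E. coli RNA polymerase on Illumina sequencing-chip clusters were titrated with SNAP-549-labelled MS2 coat protein from 0.7 or 1.5 nM, doubling to 3 µM. Titrations were run without and then with constant ligand in 100 mM Tris-HCl pH 7.5, 80 mM KCl, 4 mM MgCl2, BSA, DTT, yeast tRNA and Tween-20, and green signal was normalised to red-channel RNA signal and control-cluster median Fmax.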

[1] = designed as: OFF switch for tryptophan, no ligand
[2] = ligand present: tryptophan, designed as: OFF switch for tryptophan
[3] = designed as: ON switch for tryptophan, no ligand
[4] = ligand present: tryptophan, designed as: ON switch for tryptophan

| Sequence | apparent Kd [1] [nM] | apparent Kd [2] [nM] | apparent Kd [3] [nM] | apparent Kd [4] [nM] |
| --- | --- | --- | --- | --- |
| AGCGUGCAUAGGAAAACUAUGUACGCAAAUCGAGGACCGGUACGGCCGCCACUCGUCCUCAACAUGAGGAUCACCCAUGUAAUAA | 19.9 | 34.7 |  |  |
| GAGCUCGUGGACUGGCGUGCUCCGCUCCGUCGAGGACCGGUACGGCCGCCACUCGACAUGAGGAUCACCCAUGUGUGAGCUCGCG | 62.5 | 30.6 |  |  |
| GUUGUAUACUCGGCCGCCACUGAGAGAGUCAUGUAAACAUGAGGAUCACCCAUGUAAUAUAUAUACAGGACCGGGAGUAUGGUAA | 15 | 12.9 |  |  |
| AUAAUAAUCAUGGGUGAAGGUCCUCGCAAACGAGGACCGGUACGGCCGCCACUCGAACAUGAGGAUCACCCAUGUGUGAGGACCU |  |  | 58.8 | 36.9 |
| AAUAAUAAGGCGGCCGCCACUACACAUGAGGAUCACCCAUGUCUCGCGGGCUUGCGUUGGGAAUGUAGGACCGGGCCAAUAAUAA | 24.3 | 18.3 |  |  |
| AACAUGAGGAUCACCCAUGUGUCCUCGAAACGAGGACCGGUACGGCCGCCACUCGAAAUAAGCUGUUGACGAAAAGUCAGCAGCA | 281 | 501 |  |  |
| AGUUACUCGAACAUGGUUGACGAGUGGCAACGAGGACCGGUACGGCCGCCACUCGAAUAAACAUGAGGAUCACCCAUGUACAAAU |  |  | 135 | 104 |
| AGUUUGGACUCGGCCGCCACUCGUGAUGCUUUGGCACAUGAGGAUCACCCAUGUGGUCGGCCUUAGAGGACCGGGAGUACCAGCC |  |  | 405 | 43 |
| AAUAUAUAGACGGCCGCCACUGGAACCAAUACAUGAGGAUCACCCAUGUGAAAAGGAUAGGUUCACAGGACCGGGUCUUCAUGUA |  |  | 25.7 | 9.99 |
| CACGCACGAUCGGCCGCCACUCAUGUAGCUUACAUGAGGAUCACCCAUGUAUUUUCUUUCUUAUAGAGGACCGGGAUCGUGCGUG |  |  | 17.6 | 15.3 |
| AAUUAAACAUCGGCCGCCACUUACUCAUGAGGUAACAACAUGAGGAUCACCCAUGUUUGAGGAUCAAGGACCGGGAUGUAAUUUU |  |  | 29.8 | 22.2 |
| ACGUUGAAGUCGGCCGCCACUGAUUUCAUGUUCAACAUGAGGAUCACCCAUGUACCUUAUGUUAACAGGACCGGGACGUAUACGA |  |  | 479 | 117 |
| AACAUGAGGAUCACCCAUGUGUCCUCGAAACGAGGACCGGUACGGCCGCCACUCGAAGCAUGUUGACGAAAAGUCAGCAUGCAAA | 318 | 1060 |  |  |
| UAUUAUCAGUCGGCCGCCACUGACACAUGAGGAUCACCCAUGUAAUUUGGGUUAUAUAGAAAAUACAGGACCGGGACUAAGGCUA | 260 | 276 |  |  |
| AAUUUAUGGUUCUUGAUGUAGUAUCUAUUUCGAGGACCGGUACGGCCGCCACUCGUAAAUUACAUGAGGAUCACCCAUGUUAGCU | 24.6 | 29.5 |  |  |
| CUUGGCUGUGCGGCCGCCACUGACUCAUCCUGCAUUACAUGAGGAUCACCCAUGUUGCGGCCUCCCAGGACCGGGCAUAGCCUGC |  |  | 390 | 91.3 |
| CUAUAUAUAUCGGCCGCCACUUACUCAUGAGGUAACAACAUGAGGAUCACCCAUGUUUGAGGAUCAAGGACCGGGAUAUAUAUAG |  |  | 27.4 | 16.6 |
| AUAACCCUUGACUAAAACACUAAAUCAGUUCGAGGACCGGUACGGCCGCCACUCGUGUCAAGACAUGAGGAUCACCCAUGUACCU |  |  | 35.8 | 23.3 |
| AUUCAUGGAAACAUGACAUACAUAACCGGUCGAGGACCGGUACGGCCGCCACUCGGUUGGUGGCACAUGAGGAUCACCCAUGUUA |  |  | 23.9 | 26.4 |
| UAUCGUCAGACGGCCGCCACUAGAACAUGAGGAUCACCCAUGUAAGUGGCCGGUCUCCUCAUGACUAGGACCGGGUCUGACGAAU | 8.69 | 9.94 |  |  |
| UUAUAAGUACCGGUCCUCAGAUCCUCAUGACGAGGACCGGUACGGCCGCCACUCGAAACAUGAGGAUCACCCAUGUAAUAAUAUU | 22.1 | 20 |  |  |
| CUACAUUUGUAGAAACCGGUCAACAAUAAUCGAGGACCGGUACGGCCGCCACUCGUAUAAUUUAAUACAUGAGGAUCACCCAUGU |  |  | 14.9 | 15.4 |

— the EternaBench riboswitch data
